Results from different studies.
Protocols differ between the studies behind these lines.
Cell line: HCT-116
Observed: cell growth or viability

SMILES	method	time	notes	IC50
COc1ccc(-c2cc(-c3ccc(OC)cc3)c3c(=O)n(C)c(=O)n(C)c3n2)cc1	MTT	48 h	–	11600 nM
Cc1nc(N(Cc2ccccc2)c2ccc3c(c2)/C(=C/c2ccccc2)C(=O)N3Cc2ccccc2)c2ccccc2n1 (mixture of isomers)	MTT	–	–	980 nM
C=C(F)C(=O)N1CCN(c2nc(OC[C@@H]3CCCN3C)nc3c2CCN(c2cccc4cccc(Cl)c24)C3)C[C@@H]1CC#N	ATP luminescence	–	3D culture	> 1000 nM
Cc1nc(NC(=O)N2CCC[C@H]2C(N)=O)sc1-c1ccnc(C(C)(C)C(F)(F)F)c1	MTT	–	–	4340 nM
COc1nc(NCc2cn(-c3ccc(NC(=O)c4ccc(C(F)(F)F)cc4)cc3)nn2)nc(OC)n1	MTT	72 h	–	39.9 nM
Cc1nc2ccc(CN(C)c3ccc(C(=O)N[C@@H](CCC(=O)O)C(=O)O)s3)cc2c(=O)[nH]1	MTT	48 h	–	1070 nM
COc1nc(NCc2cn(-c3ccc(C(N)=O)cc3)nn2)nc(OC)n1	MTT	72 h	–	79.7 nM
Cc1nc(Nc2ccc3c(c2)/C(=C/c2ccccc2)C(=O)N3C)c2ccccc2n1	MTT	–	–	21400 nM
COc1nc(NCc2cn(-c3ccc(NC(=O)c4ccc(Br)cc4)cc3)nn2)nc(OC)n1	MTT	72 h	–	56.6 nM
Cc1ccc(-c2cc(-c3ccc(Cl)cc3)c3c(=O)[nH]c(=O)[nH]c3n2)cc1	MTT	48 h	–	5440 nM
